Reference: article PMC2765218 (Nature biotechnology, 2009)

Test system: mutant HTT
Format: cell-based, human
Conditions: GM04281 cells
Procedure, shortened: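 GM04281 fibroblasts (heterozygous for mutant HTT) were grown in MEM with 10% heat-inactivated FBS and plated 2 days before treatment. PNA-peptide conjugate stocks were heated 65 °C for 5 min, then added in OptiMEM; medium was replaced after 24 h and cells were harvested about 4 days later. BCA-normalised lysates ran on 5% Tris-acetate SDS-PAGE (ice bath) to separate wild-type and mutant HTT. Anti-HTT immunoblot with β-actin loading control; densitometry gave % inhibition versus control from triplicate experiments. Dose-response fit: y=100(1−x^m/(n^m+x^m)).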

Which “selectivity (wild-type IC50/mutant IC50), HTT” value does the source give for K-GGCGGCTGTTGCTGCTGCT-K8 [3J/HTT] here?
Its value is 5 fold.
